Legend:
Type in all cases: functional
[1] = system: Mus musculus; test: Percent increase in life span against P-388 leukemia in mice was determined at a dose of 200 mg/kg; conditions: P388
Outline: (§1)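 Male B6D2F1J mice, 5 per dose group, received 10⁶ P-388 cells ip on day 0. Dosing was ip qd × 4 on days 1-4 in sterile saline, or 10% Tween 80 for the butyl thioether. Median survival times of treated (T) and untreated control (C, 10-17 mice) groups were compared: %ILS = [(T/C) − 1]100. Weights taken on days 1 and 7.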

[2] = system: Mus musculus; test: Percent increase in life span against P-388 leukemia in mice was determined at a dose of 25 mg/kg; conditions: P388; outline: as §1
[3] = system: Mus musculus; test: Antitumor activity was determined for average weight on day 1 against P-388 leukemia in mice at a dose of 300 mg/kg
Outline: (§2)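 Male B6D2F1J mice, groups of 5, inoculated ip with 10⁶ P-388 cells on day 0. Drug given ip on days 1-4 (qd × 4) in sterile saline, or in 10% Tween 80 for the poorly water-soluble thioether. Average weight per mouse recorded on day 1, with reweighing on day 7 for percent weight change. Untreated control groups had 10-17 animals per experiment.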

[4] = system: Mus musculus; test: Antitumor activity was determined for survival range of mice against P-388 leukemia in mice at a dose of 300 mg/kg
Outline: (§3)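 Male B6D2F1J mice implanted ip with 10⁶ P-388 cells on day 0; test agents given ip on days 1–4 (qd × 4) in sterile saline, or in 10% Tween 80 for the lipophilic thioether. Groups of 5 treated mice, with 10–17 untreated controls per experiment. Mice weighed on days 1 and 7 to give the 7-day weight change in g and %. Survival recorded in days as median and range.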

[5] = system: Mus musculus; test: Antitumor activity was determined for average 7-day weight change against P-388 leukemia in mice at a dose of 300 mg/kg
Outline: (§4)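 Male B6D2F1J mice given 10⁶ P-388 cells ip on day 0, then treated ip once daily on days 1-4 (qd × 4), 5 mice per dose group. Compounds dosed in sterile saline, except one lipophilic thioether given in 10% Tween 80. Mice weighed on days 1 and 7; mean weight per mouse on day 1 and 7-day weight change reported in g and as percent.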

[6] = system: Mus musculus; test: Antitumor activity was determined for 7-day average percent weight change against P-388 leukemia in mice at a dose of 25 mg/kg; outline: as §4
[7] = system: Mus musculus; test: Antitumor activity was determined for average 7-day weight change against P-388 leukemia in mice at a dose of 100 mg/kg; outline: as §4
[8] = system: Mus musculus; test: Antitumor activity was determined for 7-day average percent weight change against P-388 leukemia in mice at a dose of 200 mg/kg; outline: as §4
[9] = system: Mus musculus; test: Antitumor activity was determined for average weight on day 1 against P-388 leukemia in mice at a dose of 25 mg/kg; outline: as §2
[10] = system: Mus musculus; test: Antitumor activity was determined for 7-day average percent weight change against P-388 leukemia in mice at a dose of 50 mg/kg; outline: as §4
[11] = system: Mus musculus; test: Antitumor activity was determined for 7-day average percent weight change against P-388 leukemia in mice at a dose of 300 mg/kg; outline: as §4
[12] = system: Mus musculus; test: Antitumor activity was determined for survival range of mice against P-388 leukemia in mice at a dose of 100 mg/kg; outline: as §3
[13] = system: Mus musculus; test: Antitumor activity was determined for median survival of mice against P-388 leukemia in mice at a dose of 300 mg/kg; outline: as §3
[14] = system: Mus musculus; test: Antitumor activity was determined for median survival of mice against P-388 leukemia in mice at a dose of 50 mg/kg; outline: as §3
[15] = system: Mus musculus; test: Antitumor activity was determined for median survival of mice against P-388 leukemia in mice at a dose of 100 mg/kg; outline: as §3
[16] = system: Mus musculus; test: Percent increase in life span against P-388 leukemia in mice was determined at a dose of 100 mg/kg; conditions: P388; outline: as §1
[17] = system: Mus musculus; test: Antitumor activity was determined for average weight on day 1 against P-388 leukemia in mice at a dose of 100 mg/kg; outline: as §4
[18] = system: Mus musculus; test: Antitumor activity was determined for median survival of mice against P-388 leukemia in mice at a dose of 200 mg/kg; outline: as §3
[19] = system: Mus musculus; test: Antitumor activity was determined for survival range of mice against P-388 leukemia in mice at a dose of 25 mg/kg; outline: as §3
[20] = system: Mus musculus; test: Percent increase in life span against P-388 leukemia in mice was determined at a dose of 50 mg/kg; conditions: P388; outline: as §1
[21] = system: Mus musculus; test: Percent increase in life span against P-388 leukemia in mice was determined at a dose of 300 mg/kg; conditions: P388; outline: as §1
[22] = system: Mus musculus; test: Antitumor activity was determined for survival range of mice against P-388 leukemia in mice at a dose of 50 mg/kg; outline: as §3
[23] = system: Mus musculus; test: Antitumor activity was determined for 7-day average percent weight change against P-388 leukemia in mice at a dose of 100 mg/kg; outline: as §4
[24] = system: Mus musculus; test: Antitumor activity was determined for survival range of mice against P-388 leukemia in mice at a dose of 200 mg/kg; outline: as §3
[25] = system: L1210; test: Evaluated for cytotoxicity against L1210 mouse leukemia cells; conditions: read-out: ID50 (the source's name)
Outline: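 L1210 murine leukemia cells in Eagle's minimal essential medium with 15% fetal calf serum, streptomycin (100 μg/mL), penicillin (100 units/mL) and 0.05 mM 2-mercaptoethanol. Cells counted by Coulter counter after 48 h exposure. ID50 is the 50% growth-inhibitory dose. Triplicate assays, standard deviation ±10%.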

[26] = system: Mus musculus; test: Antitumor activity was determined for average 7-day weight change against P-388 leukemia in mice at a dose of 200 mg/kg; outline: as §4
[27] = system: Mus musculus; test: Antitumor activity was determined for average 7-day weight change against P-388 leukemia in mice at a dose of 25 mg/kg; outline: as §4
[28] = system: Mus musculus; test: Antitumor activity was determined for average weight on day 1 against P-388 leukemia in mice at a dose of 200 mg/kg; outline: as §2
[29] = system: Mus musculus; test: Antitumor activity was determined for average weight on day 1 against P-388 leukemia in mice at a dose of 50 mg/kg; outline: as §2
[30] = system: Mus musculus; test: Antitumor activity was determined for median survival of mice against P-388 leukemia in mice at a dose of 25 mg/kg; outline: as §3
[31] = system: Mus musculus; test: Antitumor activity was determined for average 7-day weight change against P-388 leukemia in mice at a dose of 50 mg/kg; outline: as §4
[32] = system: Mus musculus; test: Percent increase in life span against P-388 leukemia in mice was determined at a dose of 32 mg/kg; conditions: P388; outline: as §1
[33] = system: Mus musculus; test: Antitumor activity was determined for median survival of mice against P-388 leukemia in mice at a dose of 8 mg/kg; outline: as §3
[34] = system: Mus musculus; test: Antitumor activity was determined for survival range of mice against P-388 leukemia in mice at a dose of 16 mg/kg; outline: as §3
[35] = system: Mus musculus; test: Percent increase in life span against P-388 leukemia in mice was determined at a dose of 8 mg/kg; conditions: P388; outline: as §1
[36] = system: Mus musculus; test: Antitumor activity was determined for 7-day average percent weight change against P-388 leukemia in mice at a dose of 16 mg/kg; outline: as §4
[37] = system: Mus musculus; test: Antitumor activity was determined for average 7-day weight change against P-388 leukemia in mice at a dose of 32 mg/kg; outline: as §4
[38] = system: Mus musculus; test: Antitumor activity was determined for survival range of mice against P-388 leukemia in mice at a dose of 32 mg/kg; outline: as §3
[39] = system: Mus musculus; test: Antitumor activity was determined for 7-day average percent weight change against P-388 leukemia in mice at a dose of 8 mg/kg; outline: as §4
[40] = system: Mus musculus; test: Antitumor activity was determined for average 7-day weight change against P-388 leukemia in mice at a dose of 8 mg/kg; outline: as §4
[41] = system: Mus musculus; test: Antitumor activity was determined for median survival of mice against P-388 leukemia in mice at a dose of 16 mg/kg; outline: as §3
[42] = system: Mus musculus; test: Antitumor activity was determined for median survival of mice against P-388 leukemia in mice at a dose of 32 mg/kg; outline: as §3
[43] = system: Mus musculus; test: Antitumor activity was determined for survival range of mice against P-388 leukemia in mice at a dose of 8 mg/kg
Outline: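 Male B6D2F1J mice, 5 per dose group, implanted ip with 10⁶ P-388 leukemia cells on day 0. Drug given ip daily on days 1-4 (qd × 4) in sterile saline, or in 10% Tween 80 for the butyl thioether. Survival range recorded in days. Untreated control groups had 10-17 animals per experiment. Mice weighed on days 1 and 7.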

[44] = system: Mus musculus; test: Antitumor activity was determined for average weight on day 1 against P-388 leukemia in mice at a dose of 32 mg/kg; outline: as §2
[45] = system: Mus musculus; test: Antitumor activity was determined for average weight on day 1 against P-388 leukemia in mice at a dose of 16 mg/kg; outline: as §4
[46] = system: Mus musculus; test: Antitumor activity was determined for average 7-day weight change against P-388 leukemia in mice at a dose of 16 mg/kg; outline: as §4
[47] = system: Mus musculus; test: Antitumor activity was determined for average weight on day 1 against P-388 leukemia in mice at a dose of 8 mg/kg; outline: as §2
[48] = system: Mus musculus; test: Antitumor activity was determined for 7-day average percent weight change against P-388 leukemia in mice at a dose of 32 mg/kg; outline: as §4
[49] = system: Mus musculus; test: Percent increase in life span against P-388 leukemia in mice was determined at a dose of 16 mg/kg; conditions: P388; outline: as §1

## O=C(O)[C@H]1OC(n2cc(F)c(=O)[nH]c2=O)[C@H](O)[C@@H]1O (stereo not given in full)
[1]
  ILS at 200 mg/kg: 45%
[2]
  ILS at 25 mg/kg: 27%
[3]
  Average weight: 25 g mouse-1
[4]
  Survival range: 16
[5]
  Average weight: 0 g mouse-1
[6]
  Weight change: 10%
[7]
  Average weight: 2 g mouse-1
[8]
  Weight change: -3%
[9]
  Average weight: 24.6 g mouse-1
[10]
  Weight change: 7%
[11]
  Weight change: 0%
[12]
  Survival range: 15
[13]
  Survival median: 18
[14]
  Survival median: 15
[15]
  Survival median: 16
[16]
  ILS at 100 mg/kg: 45%
[17]
  Average weight: 23.6 g mouse-1
[18]
  Survival median: 16
[19]
  Survival range: 14
[20]
  ILS at 50 mg/kg: 36%
[21]
  ILS at 300 mg/kg: 63%
[22]
  Survival range: 13
[23]
  Weight change: 8%
[24]
  Survival range: 16
[25]
  IC50: > 1000 µM
[26]
  Average weight: -0.8 g mouse-1
[27]
  Average weight: 2.6 g mouse-1
[28]
  Average weight: 23.8 g mouse-1
[29]
  Average weight: 24.2 g mouse-1
[30]
  Survival median: 14
[31]
  Average weight: 1.6 g mouse-1

## NC[C@H]1OC(n2cc(F)c(=O)[nH]c2=O)[C@H](O)[C@@H]1O (stereo not given in full)
[32]
  ILS at 32 mg/kg: 8%
[33]
  Survival median: 12
[34]
  Survival range: 10
[35]
  ILS at 8 mg/kg: 0%
[36]
  Weight change: 16%
[37]
  Average weight: 3.2 g mouse-1
[38]
  Survival range: 11
[39]
  Weight change: 23%
[40]
  Average weight: 5.8 g mouse-1
[41]
  Survival median: 12
[42]
  Survival median: 13
[43]
  Survival range: 11
[44]
  Average weight: 26.8 g mouse-1
[45]
  Average weight: 26.4 g mouse-1
[46]
  Average weight: 4.4 g mouse-1
[25]
  IC50: 38 µM
[47]
  Average weight: 25.6 g mouse-1
[48]
  Weight change: 12%
[49]
  ILS at 16 mg/kg: 0%
